Experiments:
Assay type in all cases: functional
Mus musculus [1] = species on record: Mus musculus; assay: Inhibition of serotonin uptake carrier in mice
Mus musculus [2] = species on record: Mus musculus; assay: Antagonistic activity against acetic acid induced abdominal constriction (writhing) in mice; conditions: Abdomen
In short: (§1)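 Male CF-1 mice (~20 g), fasted overnight, five per point, each used once. Drug given sc in distilled water, 10 mL/kg, 20 min before 0.6% acetic acid ip (10 mL/kg). Writhes counted for 10 min starting 5 min after acid. Percent inhibition versus same-day controls; ED50 by probit least-squares of log dose.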

Mus musculus [3] = assay: Antagonistic activity against acetic acid induced abdominal constriction (writhing) in mice, when administered in combination with 0.2 mg/kg of morphine; conditions: Abdomen; in short: as §1
Mus musculus [4] = species on record: Mus musculus; assay: Ability to antagonize p-chloroamphetamine-induced depletion of brain serotonin in mouse
In short: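 Male albino mice (16–20 g), groups of five; compound given ip as aqueous solution, then 1 h later p-chloroamphetamine HCl 20.6 mg/kg ip. Decapitation 6 h after that; whole brains frozen on dry ice, stored at -15 °C, serotonin measured by HPLC with electrochemical detection. ED50 from dose-response.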

Rattus norvegicus = species on record: Rattus norvegicus; assay: Ability to antagonize saccharin-induced drinking (palatability-induced ingestion) in rats
In short: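 Long-Evans hooded male rats (400–600 g, n=24), individually housed, given 2 h weekday access to 0.01 M sodium saccharin; water and chow free except 0.5 h before and during access. Drug ip, 1 mL/kg, 0.5 h before access. Intake expressed as ratio to nearest noninjection (Thursday) control, normalized to distilled-water group = 100%; mean of four to six rats; ED50 with 95% confidence limits.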

| SMILES | Ki (Mus musculus [1]) | ED50 (Mus musculus [2]) | ED50 (Mus musculus [3]) | ED50 (Mus musculus [4]) | ED50 (Rattus norvegicus) |
| --- | --- | --- | --- | --- | --- |
| CNCC[C@H](Oc1ccc(C(F)(F)F)cc1)c1ccccc1 | 33 nM | 25.7 mg/kg | 5.7 mg/kg | 2.1 mg/kg | 4.9 mg/kg |
| CNCC[C@@H](Oc1ccc(C(F)(F)F)cc1)c1ccccc1 [R-FLUOXETINE] | 21 nM | 15.3 mg/kg | 3.6 mg/kg | 1.2 mg/kg | 6.1 mg/kg |

Source: ChEMBL document CHEMBL1124157, “Absolute configurations and pharmacological activities of the optical isomers of fluoxetine, a selective serotonin-uptake inhibitor” (J Med Chem, 1988)
